Experimental data reported in ChEMBL document CHEMBL1157157, “N-Aroyl-3,5-bis(benzylidene)-4-piperidones: a novel class of antimycobacterial agents” (Bioorg Med Chem, 2008).
Converted amounts (≈) assume the structure as drawn. The source made the active and inactive calls. The calls are words filed in the database; no cut-off is given here.

Experiments:
[1] = Lipophilicity, log P of the compound; assay type: physicochemical; settings: octanol/water
Outline: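 log P calculated with ACD algorithm and database statistics; not measured experimentally.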

Mus musculus [2] = assay: Neurotoxicity in mouse at 100 mg/kg after 0.5 hrs; assay type: toxicity, organism-based; set-up: dose 100 mg/kg; settings: in vivo
Outline: (§1)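 Mice dosed intraperitoneally at 30, 100 and 300 mg/kg; 1a and 1b given as hydrochloride salts. Observed 0.5 and 4 h after dosing. Value is number of animals showing neurological deficit over number dosed. Deaths also recorded.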

Mus musculus [3] = assay: Neurotoxicity in mouse at 300 mg/kg after 0.5 hrs; assay type: toxicity, organism-based; set-up: dose 300 mg/kg; settings: in vivo; outline: as §1
Mus musculus [4] = assay: Neurotoxicity in mouse at 100 mg/kg after 4 hrs; assay type: toxicity, organism-based; set-up: dose 100 mg/kg; settings: in vivo; outline: as §1
Mus musculus [5] = assay: Neurotoxicity in mouse at 300 mg/kg after 4 hrs; assay type: toxicity, organism-based; set-up: dose 300 mg/kg; settings: in vivo; outline: as §1
[6] = tested on: Mycobacterium tuberculosis; assay: Antimycobacterial activity against Mycobacterium tuberculosis H37Rv at 6.25 ug/ml by broth microdilution assay; assay type: functional
Outline: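 Single-concentration screen at 6.25 µg/mL against M. tuberculosis H37Rv (ATCC 27294), broth microdilution in BACTEC 12B medium. Read-out is % growth inhibition versus controls. At least 90% inhibition counted as active.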

[7] = tested on: Mycobacterium tuberculosis; assay: Antimycobacterial activity against Mycobacterium tuberculosis H37Rv by broth microdilution assay; assay type: functional
Outline: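 M. tuberculosis H37Rv (ATCC 27294) grown in BACTEC 12B medium, broth microdilution. MIC taken as the lowest concentration giving a 90% reduction in fluorescence relative to controls. Rifampin served as reference drug.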

Rattus norvegicus [8] = assay: Neurotoxicity in rat at 30 mg/kg, po after 0.25 hrs; assay type: toxicity, organism-based; set-up: dose 30 mg/kg, route oral; settings: in vivo
Outline: (§2)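 Rats dosed orally at 30 or 50 mg/kg and examined for neurotoxicity 0.25, 0.5, 1, 2 and 4 h after dosing. Four animals per group, with three rats at one 0.5 h time point.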

Liver [9] = assay: Stimulation of respiration in rat liver mitochondria assessed as effect on swelling at 5 uM; assay type: functional
Outline: (§3)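 Rat liver mitochondria isolated by differential centrifugation (respiratory control ratio 5–7). Swelling of fresh mitochondria followed at 30 °C in 125 mM sucrose, 65 mM KCl, 10 mM Hepes, 5 mM potassium phosphate, 1 mM MgCl2, pH 7.2, with 5 mM succinate. Compounds tested at 5, 10 and 100 μM; DMSO solvent control.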

Liver [10] = assay: Stimulation of respiration in rat liver mitochondria assessed as effect on swelling at 10 uM; assay type: functional; outline: as §3
Liver [11] = assay: Stimulation of respiration in rat liver mitochondria assessed as effect on swelling at 100 uM; assay type: functional; outline: as §3
Rattus norvegicus [12] = assay: Neurotoxicity in rat at 50 mg/kg, po after 1 hr; assay type: toxicity, organism-based; set-up: dose 50 mg/kg, route oral; settings: in vivo; outline: as §2
[13] = tested on: Mycobacterium tuberculosis; assay: Antimycobacterial activity against Mycobacterium tuberculosis H37Rv at 12.5 ug/ml by broth microdilution assay; assay type: functional
Outline: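 Primary screen against M. tuberculosis H37Rv (ATCC 27294) at a single concentration of 12.5 µg/mL in BACTEC 12B medium by broth microdilution. Growth inhibition expressed as % relative to controls. Hydrochloride salt used where applicable.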

Rattus norvegicus [14] = assay: Neurotoxicity in rat at 30 mg/kg, po after 2 hrs; assay type: toxicity, organism-based; set-up: dose 30 mg/kg, route oral; settings: in vivo; outline: as §2
Rattus norvegicus [15] = assay: Neurotoxicity in rat at 30 mg/kg, po after 4 hrs; assay type: toxicity, organism-based; set-up: dose 30 mg/kg, route oral; settings: in vivo; outline: as §2
Rattus norvegicus [16] = assay: Neurotoxicity in rat at 30 mg/kg, po after 0.5 hrs; assay type: toxicity, organism-based; set-up: dose 30 mg/kg, route oral; settings: in vivo; outline: as §2

Structure (SMILES)	logP [1]	Activity (Mus musculus [2])	Activity (Mus musculus [3])	Activity (Mus musculus [4])	Activity (Mus musculus [5])	inhibition at 6.25 µg/mL [6]	logP ([1]; read-out: logP)	MIC [7]	also measured
CCN(CC)CCOc1ccc(C(=O)N2C/C(=C\c3ccc(Cl)cc3)C(=O)/C(=C/c3ccc(Cl)cc3)C2)cc1.Cl	8	Non-toxic	Non-toxic	Non-toxic	Non-toxic	37%			
CC[N+](C)(CC)CCOc1ccc(C(=O)N2C/C(=C\c3ccccc3)C(=O)/C(=C/c3ccccc3)C2)cc1.[I-]		Toxic	Toxic	Toxic	Toxic	0%	2.2		
Cl.O=C1/C(=C/c2ccccc2)CN(C(=O)c2ccc(OCCN3CCOCC3)cc2)C/C1=C\c1ccccc1		Non-toxic		Non-toxic	Non-toxic	100%	5.4	6.25 µg/mL	
CN(C)CCOc1ccc(C(=O)N2C/C(=C\c3ccccc3)C(=O)/C(=C/c3ccccc3)C2)cc1.Cl	5.9	Non-toxic	Non-toxic	Non-toxic	Non-toxic	98%		1.56 µg/mL	Activity (Rattus norvegicus [8]): Non-toxic; Activity (Liver [9]): inactive; Activity (Liver [10]): inactive; Activity (Liver [11]): inactive
Cl.O=C1/C(=C/c2ccc([N+](=O)[O-])cc2)CN(C(=O)c2ccc(OCCN3CCOCC3)cc2)C/C1=C\c1ccc([N+](=O)[O-])cc1		Non-toxic		Non-toxic	Non-toxic	100%	5	6.25 µg/mL	
CCN(CC)CCOc1ccc(C(=O)N2C/C(=C\c3ccc(C)cc3)C(=O)/C(=C/c3ccc(C)cc3)C2)cc1.Cl	7.9	Non-toxic	Non-toxic	Non-toxic	Non-toxic	100%		3.13 µg/mL	
Cl.O=C1/C(=C/c2ccc(Cl)cc2)CN(C(=O)c2ccc(OCCN3CCCCC3)cc2)C/C1=C\c1ccc(Cl)cc1	8.1					86%			
CCN(CC)CCOc1ccc(C(=O)N2C/C(=C\c3ccccc3)C(=O)/C(=C/c3ccccc3)C2)cc1.Cl	7			Non-toxic	Non-toxic	99%			Activity (Rattus norvegicus [12]): Non-toxic
CO[C@H]1/C=C/O[C@@]2(C)Oc3c(C)c(O)c4c(O)c(c(/C=N/N5CCN(C)CC5)c(O)c4c3C2=O)NC(=O)/C(C)=C\C=C\[C@H](C)[C@H](O)[C@@H](C)[C@@H](O)[C@@H](C)[C@H](OC(C)=O)[C@@H]1C [RIFAMPIN]								0.07 µg/mL (≈ 0.0851 µM)	
O=C1/C(=C/c2ccc([N+](=O)[O-])cc2)CNC/C1=C\c1ccc([N+](=O)[O-])cc1	5.3	Non-toxic	Non-toxic	Non-toxic	Non-toxic			0.2 µg/mL (≈ 0.547 µM)	inhibition at 12.5 µg/mL [13]: 100%; Activity (Liver [9]): inactive; Activity (Liver [10]): inactive; Activity (Liver [11]): inactive
CCN(CC)CCOc1ccc(C(=O)O)cc1.Cl		Non-toxic	Non-toxic	Non-toxic	Non-toxic	12%	2.9		
Cl.O=C1/C(=C/c2ccc(Cl)cc2)CNC/C1=C\c1ccc(Cl)cc1	6.8	Non-toxic	Non-toxic	Non-toxic	Non-toxic			6.25 µg/mL	inhibition at 12.5 µg/mL [13]: 99%
Cc1ccc(/C=C2\CNC/C(=C\c3ccc(C)cc3)C2=O)cc1	6.6	Non-toxic	Non-toxic	Non-toxic	Non-toxic	0%			
Cl.O=C1/C(=C/c2ccc(Cl)cc2)CN(C(=O)c2ccc(OCCN3CCOCC3)cc2)C/C1=C\c1ccc(Cl)cc1		Non-toxic	Non-toxic	Non-toxic	Non-toxic	0%	6.4		Activity (Rattus norvegicus [14]): Non-toxic
CC[N+](C)(CC)CCOc1ccc(C(=O)N2C/C(=C\c3ccc([N+](=O)[O-])cc3)C(=O)/C(=C/c3ccc([N+](=O)[O-])cc3)C2)cc1.[I-]			Toxic		Toxic	0%	1.8		Activity (Rattus norvegicus [15]): Non-toxic
COc1ccc(C(=O)N2C/C(=C\c3ccc(Cl)cc3)C(=O)/C(=C/c3ccc(Cl)cc3)C2)cc1			Non-toxic	Non-toxic	Non-toxic	47%	6		
CC[N+](C)(CC)CCOc1ccc(C(=O)N2C/C(=C\c3ccc(C)cc3)C(=O)/C(=C/c3ccc(C)cc3)C2)cc1.[I-]		Non-toxic		Non-toxic	Toxic	81%	3.1		
CN(C)CCOc1ccc(C(=O)N2C/C(=C\c3ccc([N+](=O)[O-])cc3)C(=O)/C(=C/c3ccc([N+](=O)[O-])cc3)C2)cc1.Cl		Non-toxic		Non-toxic		27%	5.5		Activity (Rattus norvegicus [16]): Non-toxic
CN(C)CCOc1ccc(C(=O)N2C/C(=C\c3ccc(Cl)cc3)C(=O)/C(=C/c3ccc(Cl)cc3)C2)cc1.Cl	7	Non-toxic	Non-toxic	Non-toxic	Non-toxic	100%		1.56 µg/mL	
Cc1ccc(/C=C2\CN(C(=O)c3ccc(OCCN4CCOCC4)cc3)C/C(=C\c3ccc(C)cc3)C2=O)cc1.Cl		Non-toxic	Non-toxic	Non-toxic	Non-toxic	100%	6.3	0.78 µg/mL	
CCN(CC)CCOc1ccc(C(=O)N2C/C(=C\c3ccc([N+](=O)[O-])cc3)C(=O)/C(=C/c3ccc([N+](=O)[O-])cc3)C2)cc1.Cl	6.5					34%			
CC[N+](C)(CC)CCOc1ccc(C(=O)N2C/C(=C\c3ccc(Cl)cc3)C(=O)/C(=C/c3ccc(Cl)cc3)C2)cc1.[I-]		Non-toxic	Non-toxic	Non-toxic	Non-toxic	23%	3.2		
Cl.O=C1/C(=C/c2ccccc2)CN(C(=O)c2ccc(OCCN3CCCCC3)cc2)C/C1=C\c1ccccc1	7.1					100%		6.25 µg/mL	
O=C1/C(=C/c2ccccc2)CN(C(=O)c2ccccc2)C/C1=C\c1ccccc1						0%	5.5		
Cl.O=C1/C(=C/c2ccc([N+](=O)[O-])cc2)CN(C(=O)c2ccc(OCCN3CCCCC3)cc2)C/C1=C\c1ccc([N+](=O)[O-])cc1	6.6			Non-toxic		100%		3.13 µg/mL	
Cc1ccc(/C=C2\CN(C(=O)c3ccc(OCCN(C)C)cc3)C/C(=C\c3ccc(C)cc3)C2=O)cc1.Cl	6.8		Non-toxic	Non-toxic	Non-toxic	100%		3.13 µg/mL	
Cc1ccc(/C=C2\CN(C(=O)c3ccc(OCCN4CCCCC4)cc3)C/C(=C\c3ccc(C)cc3)C2=O)cc1.Cl	8		Non-toxic	Non-toxic	Non-toxic	100%		3.13 µg/mL	
Cl.O=C1/C(=C/c2ccccc2)CNC/C1=C\c1ccccc1	5.7	Non-toxic	Non-toxic	Non-toxic	Non-toxic			3.13 µg/mL	inhibition at 12.5 µg/mL [13]: 99%
